Columns and labels:
Canis familiaris [1] = assay: Inhibitory activity tested in ex vivo (canine) against ADP-induced platelet aggregation at the dose of 10 mg/kg; format: functional, Canis lupus familiaris
Homo sapiens = organism: Homo sapiens; assay: In vitro inhibitory potency against human gel filtered platelet (GFP) aggregation; format: functional
How it was run: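 Human gel-filtered platelets, aggregation induced by thrombin; IC50; n = 2.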

[2] = biological target: Integrin alpha-IIb/beta-3 (Homo sapiens, UniProt P05106+P08514); assay: In vitro inhibition of biotinylated fibrinogen binding to immobilized fibrinogen receptor.; format: protein-complex assay
How it was run: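 Binding of biotinylated fibrinogen to immobilized purified GPIIb/IIIa, solid phase; IC50; n = 2.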

Canis familiaris [3] = assay: Ex vivo duration of inhibition of ADP-induced canine platelet aggregation by 3 mg/kg.; format: functional, Canis lupus familiaris
How it was run: (§1)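 Fasted mongrel dogs (8–22 kg, n = 3) given compound orally by stomach tube in 10 mL water. Citrated cephalic-vein blood drawn pre-dose and at 30, 60, 90, 120, 180, 240, 360 min. PRP adjusted to 300 000/μL with PPP, warmed 2 min at 37 °C, and aggregated with 20 μM ADP, read as light transmission. Inhibition is drug versus vehicle; duration is time at ≥50% inhibition.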

Canis familiaris [4] = assay: Inhibitory activity tested in ex vivo (canine) against ADP-induced platelet aggregation at the dose of 1 mg/kg; format: functional, Canis lupus familiaris; how it was run: as §1

Sequence of Integrin alpha-IIb/beta-3 (P05106 27-788 limits assumed): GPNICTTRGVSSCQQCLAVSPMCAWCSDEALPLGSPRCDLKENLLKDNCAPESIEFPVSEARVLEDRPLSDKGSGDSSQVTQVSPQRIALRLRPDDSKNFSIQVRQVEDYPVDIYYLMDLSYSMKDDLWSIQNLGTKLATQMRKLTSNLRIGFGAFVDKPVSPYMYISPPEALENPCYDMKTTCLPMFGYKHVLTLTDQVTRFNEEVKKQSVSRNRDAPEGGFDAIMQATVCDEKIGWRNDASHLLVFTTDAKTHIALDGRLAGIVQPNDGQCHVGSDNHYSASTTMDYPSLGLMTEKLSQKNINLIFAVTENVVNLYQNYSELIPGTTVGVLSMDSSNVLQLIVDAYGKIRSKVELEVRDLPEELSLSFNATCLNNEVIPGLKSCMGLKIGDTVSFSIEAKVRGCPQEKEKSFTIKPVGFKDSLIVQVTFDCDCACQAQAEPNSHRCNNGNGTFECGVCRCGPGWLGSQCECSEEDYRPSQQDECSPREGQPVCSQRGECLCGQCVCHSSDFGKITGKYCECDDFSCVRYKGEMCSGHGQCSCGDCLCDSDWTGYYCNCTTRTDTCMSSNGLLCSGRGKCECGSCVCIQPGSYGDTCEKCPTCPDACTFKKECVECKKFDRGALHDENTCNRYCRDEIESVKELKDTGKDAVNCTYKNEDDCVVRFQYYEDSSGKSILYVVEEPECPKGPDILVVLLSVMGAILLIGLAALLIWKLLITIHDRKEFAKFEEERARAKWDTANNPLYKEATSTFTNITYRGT
Sequence of Integrin alpha-IIb/beta-3 (P08514 32-887 limits assumed): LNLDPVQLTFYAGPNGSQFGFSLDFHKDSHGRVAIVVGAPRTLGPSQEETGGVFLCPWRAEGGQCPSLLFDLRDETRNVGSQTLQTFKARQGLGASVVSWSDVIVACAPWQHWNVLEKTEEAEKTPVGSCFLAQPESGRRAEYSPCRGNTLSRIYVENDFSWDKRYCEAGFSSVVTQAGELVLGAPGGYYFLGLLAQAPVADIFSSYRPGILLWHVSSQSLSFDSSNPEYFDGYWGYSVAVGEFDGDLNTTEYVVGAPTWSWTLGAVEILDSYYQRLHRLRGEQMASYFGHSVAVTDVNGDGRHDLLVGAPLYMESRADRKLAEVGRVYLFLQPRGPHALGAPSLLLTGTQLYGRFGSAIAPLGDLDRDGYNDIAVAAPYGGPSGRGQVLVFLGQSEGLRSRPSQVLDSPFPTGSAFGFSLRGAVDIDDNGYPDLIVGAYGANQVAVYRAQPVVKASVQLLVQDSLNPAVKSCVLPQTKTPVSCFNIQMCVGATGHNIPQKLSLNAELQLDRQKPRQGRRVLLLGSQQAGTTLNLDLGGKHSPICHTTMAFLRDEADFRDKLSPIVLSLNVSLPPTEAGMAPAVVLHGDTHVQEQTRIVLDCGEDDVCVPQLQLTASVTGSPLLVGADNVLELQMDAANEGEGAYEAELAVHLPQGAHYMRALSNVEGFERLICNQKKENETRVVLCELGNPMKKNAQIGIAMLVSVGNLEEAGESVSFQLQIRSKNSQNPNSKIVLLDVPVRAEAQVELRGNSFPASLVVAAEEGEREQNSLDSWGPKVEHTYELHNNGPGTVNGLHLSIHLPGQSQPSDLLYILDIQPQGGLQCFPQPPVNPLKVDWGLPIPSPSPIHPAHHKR
Sequence of Integrin alpha-IIb/beta-3 (P08514 891-1039 limits assumed): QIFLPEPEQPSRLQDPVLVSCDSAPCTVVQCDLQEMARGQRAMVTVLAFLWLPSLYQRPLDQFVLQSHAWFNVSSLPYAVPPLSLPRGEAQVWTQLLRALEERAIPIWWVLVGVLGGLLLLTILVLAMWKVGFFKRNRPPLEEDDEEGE

SMILES	IC50 (Homo sapiens; Homo sapiens) [nM]	IC50 [2] [nM]	Duration (Canis familiaris [3]) [min]	further results
CN1CCC(CCC(=O)N2CCC[C@@H](C(=O)N[C@H](CC(=O)O)c3ccc4c(c3)OCO4)C2)CC1	840	0.24		Duration (Canis familiaris [1]): 120 min
O=C(O)C[C@@H](NC(=O)[C@@H]1CCCN(C(=O)CCC2CCNCC2)C1)c1ccc(Cl)s1	40	0.1		
O=C(O)CC(NC(=O)C1CCCN(C(=O)CCC2CCNCC2)C1)c1cncc(-c2cccc([N+](=O)[O-])c2)c1 (centres undefined)		14		
O=C(O)C[C@H](NC(=O)[C@@H]1CCN(C(=O)/C=C/C2CCNCC2)C1)c1cccnc1	140	0.58	360	
O=C(O)CC(NC(=O)C1CCCN(C(=O)CCC2CCNCC2)C1)c1cncc(-c2ccccc2)c1 (centres undefined)		1.8		
CC(C)(C)C#C[C@@H](CC(=O)O)NC(=O)[C@@H]1CCCN(C(=O)CCC2CCNCC2)C1		42		
COc1ccccc1-c1cncc(C(CC(=O)O)NC(=O)C2CCCN(C(=O)CCC3CCNCC3)C2)c1 (centres undefined)		12		
C[C@H](CC(=O)O)NC(=O)[C@@H]1CCCN(C(=O)CCC2CCNCC2)C1	8000	13.5		
O=C(O)C[C@H](NC(=O)[C@@H]1CCCN(C(=O)CCC2CCNCC2)C1)c1cnc(Cl)c(Cl)c1	220	0.34	150	
O=C(O)CC(NC(=O)C1CCCN(C(=O)CCC2CCNCC2)C1)c1cccnc1 (centres undefined)		3		
Cc1ccc(-c2cncc(C(CC(=O)O)NC(=O)C3CCCN(C(=O)CCC4CCNCC4)C3)c2)cc1 (centres undefined)		24		
COC(=O)C[C@H](NC(=O)[C@@H]1CCCN(C(=O)CCC2CCNCC2)C1)c1cccnc1	41000	7.2	60	
O=C(O)CC(NC(=O)C1CCCN(C(=O)CCC2CCNCC2)C1)c1cncc(-c2cc3ccccc3o2)c1 (centres undefined)		36		
O=C(O)C[C@@H](NC(=O)[C@@H]1CCCN(C(=O)CCC2CCNCC2)C1)c1cccnc1	60	0.36	360	
O=C(O)C[C@@H](Cc1ccccc1)NC(=O)[C@@H]1CCCN(C(=O)CCC2CCNCC2)C1	970	0.37		
O=C(O)CC(NC(=O)C1CCCN(C(=O)CCC2CCNCC2)C1)c1cncc(-c2cccs2)c1 (centres undefined)		1.5		
O=C(O)C[C@H](NC(=O)[C@H]1CN(C(=O)CCC2CCNCC2)CCN1)c1cccnc1	600	1.7		
O=C(O)C[C@H](NC(=O)[C@@H]1CCCN(C(=O)/C=C/C2CCNCC2)C1)c1cccnc1	160	0.81	210	
CCOC(=O)C[C@@H](NC(=O)[C@@H]1CCCN(C(=O)CCC2CCNCC2)C1)c1ccc2c(c1)OCO2	36000	48	<30	
O=C(O)C[C@@H](NC(=O)[C@@H]1CCCN(C(=O)CCC2CCNCC2)C1)c1ncc(C(F)(F)F)cc1Cl	11800	66.8	30	
O=C(O)C[C@H](C#Cc1ccccc1)NC(=O)[C@@H]1CCCN(C(=O)CCC2CCNCC2)C1	80	0.22		Duration (Canis familiaris [4]): <30 min
O=C(O)CC(NC(=O)C1CCCN(C(=O)CCC2CCNCC2)C1)c1cncc(-c2cccc3ccccc23)c1 (centres undefined)		26		
O=C(O)C[C@@H](C#Cc1ccccc1)NC(=O)[C@@H]1CCCN(C(=O)CCC2CCNCC2)C1	3500	0.29		
O=C(C[C@H](NC(=O)[C@@H]1CCCN(C(=O)CCC2CCNCC2)C1)c1cccnc1)OCCC1CCCCC1	2200	3.8	120	
N=CN1CCC(CCC(=O)N2CCC[C@@H](C(=O)N[C@@H](CC(=O)O)c3cccnc3)C2)CC1	350	0.75	90	

SMILES	IC50 (Homo sapiens; Homo sapiens) [nM]	IC50 [2] [nM]	Duration (Canis familiaris [3]) [min]	further results
O=C(N[C@H](Cc1ccccc1)[C@@H](O)C(=O)O)[C@@H]1CCCN(C(=O)CCC2CCNCC2)C1	210	17.9		
O=C(O)C[C@H](NC(=O)[C@@H]1CCCN(C(=O)CCC2CCNCC2)C1)c1cncc(-c2ccccc2)c1	70	0.52		
COc1ccc(-c2cncc(C(CC(=O)O)NC(=O)C3CCCN(C(=O)CCC4CCNCC4)C3)c2)cc1 (centres undefined)		11		
O=C(O)C[C@H](NC(=O)[C@@H]1CCCN(C(=O)CCC2CCNCC2)C1)c1ccc(-c2ccsc2)nc1	200	0.37	150	
COc1cccc(-c2cncc(C(CC(=O)O)NC(=O)C3CCCN(C(=O)CCC4CCNCC4)C3)c2)c1 (centres undefined)		11		
O=C(O)C[C@@H](NC(=O)[C@@H]1CCCN(C(=O)CCC2CCNCC2)C1)c1ccc2c(c1)OCO2	20	0.5	180	
O=C(O)C[C@H](NC(=O)[C@@H]1CCCN(C(=O)CCC2CCNCC2)C1)c1cncc(Br)c1	20	0.21	180	
O=C(O)C(O)CNC(=O)[C@@H]1CCCN(C(=O)CCC2CCNCC2)C1 (some centres undefined)	1600	3.5		
Nc1cccc(-c2cncc(C(CC(=O)O)NC(=O)C3CCCN(C(=O)CCC4CCNCC4)C3)c2)c1 (centres undefined)		3.6		
O=C(O)CC(NC(=O)C1CCCN(C(=O)CCC2CCNCC2)C1)c1cncc(-c2ccc(Cl)s2)c1 (centres undefined)		57		
COc1ncc([C@H](CC(=O)O)NC(=O)[C@@H]2CCCN(C(=O)CCC3CCNCC3)C2)cc1Cl	90	3.8	30	
O=C(O)CC(NC(=O)C1CCCN(C(=O)CCC2CCNCC2)C1)c1cncc(Br)c1 (centres undefined)		3		
C#Cc1cncc([C@H](CC(=O)O)NC(=O)[C@@H]2CCCN(C(=O)CCC3CCNCC3)C2)c1	30	0.24		
O=C(O)C[C@@H](NC(=O)[C@@H]1CCCN(C(=O)CCC2CCNCC2)C1)c1cccs1	90	0.1		
Cc1ccc([C@H](CC(=O)O)NC(=O)[C@@H]2CCCN(C(=O)CCC3CCNCC3)C2)cn1	30	0.13	210	
O=C(O)C[C@H](NC(=O)[C@@H]1CCCN(C(=O)CCC2CCNCC2)C1)c1ccc(Cl)nc1	20	0.14	210	
O=C(O)C[C@H](NC(=O)[C@@H]1CCCN(C(=O)CCC2CCNCC2)C1)c1cncc(CCc2ccccc2)c1	30	0.66	180	
O=C(O)C[C@H](NC(=O)[C@@H]1CCCN(C(=O)CCC2CCNCC2)C1)c1cncc(C#Cc2ccccc2)c1	40	0.85		Duration (Canis familiaris [4]): <30 min
O=C(O)CC(NC(=O)C1CCCN(C(=O)CCC2CCNCC2)C1)c1cncc(-c2ccsc2)c1 (centres undefined)		2		
O=C(O)CC(NC(=O)C1CCCN(C(=O)CCC2CCNCC2)C1)c1cncc(-c2ccc3ccccc3c2)c1 (centres undefined)		57		
CC(C)(C)C#C[C@H](CC(=O)O)NC(=O)[C@@H]1CCCN(C(=O)CCC2CCNCC2)C1	31000	5.6		
O=C(O)CCNC(=O)[C@@H]1CCCN(C(=O)CCC2CCNCC2)C1	270	4.8	120	
O=C(O)C[C@@H](NC(=O)[C@@H]1CCCN(C(=O)CCC2CCNCC2)C1)c1cnc2ccccc2c1 (stereo in doubt; 33)		0.18		
O=C(O)C[C@@H](NC(=O)[C@@H]1CCCN(C(=O)CCC2CCNCC2)C1)c1cnc2ccccc2c1 (stereo in doubt; 34)		0.37		IC50 (Homo sapiens): 1200 nM
C#C[C@H](CC(=O)OCC)NC(=O)CCC(=O)Nc1ccc(C(=N)N)cc1 [XEMILOFIBAN]	300	2	>180	
